Test results as given in ChEMBL document CHEMBL4689842, “EUbOPEN Chemogenomics Library wave 1” (2021).

Test system: HEK-293T
Test: Multiplex assay against HEK293T;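 for Population Tubulin-Different-Phenotype (%): share of the cells with healthy nuclei that show this phenotype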
Type: toxicity, cell-based
Conditions: human
Method in brief: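 On a CQ1 microscope at 37°C and 5% CO2, live cells were imaged after compound addition. They had been stained at seeding with Hoechst33342, BioTracker Green Microtubule Cytoskeleton Dye, MitoTracker Red and Annexin V Alexa Fluor 680. CellPathfinder machine-learning gating assigned cells to Hoechst high-intensity objects or normal cells, normal cells to healthy, pyknosed or fragmented nuclei, and pyknosed cells to mitotic or apoptotic. Tubulin, mitochondrial-mass and membrane-permeability phenotypes are per cents of healthy-nucleus cells.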

[1] = 12 h, 1 µM, compound concentration 1 uM, replicate 1
[2] = 12 h, 1 µM, compound concentration 1 uM, replicate 2
[3] = 12 h, 10 µM, compound concentration 10 uM, replicate 1
[4] = 12 h, 10 µM, compound concentration 10 uM, replicate 2
[5] = 24 h, 1 µM, compound concentration 1 uM, replicate 1
[6] = 24 h, 1 µM, compound concentration 1 uM, replicate 2
[7] = 24 h, 10 µM, compound concentration 10 uM, replicate 1
[8] = 24 h, 10 µM, compound concentration 10 uM, replicate 2
[9] = 48 h, 1 µM, compound concentration 1 uM, replicate 1
[10] = 48 h, 1 µM, compound concentration 1 uM, replicate 2
[11] = 48 h, 10 µM, compound concentration 10 uM, replicate 1
[12] = 48 h, 10 µM, compound concentration 10 uM, replicate 2

`O=C(Nc1ccc(-c2ccnc(Nc3ccc(N4CCOCC4)cc3)n2)cc1)[C@@H]1CCCN1` was tested, and the “Population Apoptotic (%)” value [1] was 46%, the “Population Fragmented Nuclei (%)” value [1] was 9% and the “Population Healthy Nuclei (%)” value [1] was 34%. The “Population Hoechst High Intensity Objects (%)” value [1] was 11%, the “Population Membrane Permeable-Phenotype (%)” value [1] was 2% and the “Population Mitochondria Different-Phenotype (%)” value [1] was 77%. For the same compound, the “Population Mitotic Cells (%)” value [1] was 53%, the “Population Normal (%)” value [1] was 88% and the “Population Pyknosed Nuclei (%)” value [1] was 56%. The “Population Tubulin-Different-Phenotype (%)” value [1] was 50%, the “Total Cell Count” value [1] was 289 and the “Population Apoptotic (%)” value [2] was 13%. The “Population Fragmented Nuclei (%)” value [2] was 2%, the “Population Healthy Nuclei (%)” value [2] was 45% and the “Population Hoechst High Intensity Objects (%)” value [2] was 4%. The “Population Membrane Permeable-Phenotype (%)” value [2] was 12%, the “Population Mitochondria Different-Phenotype (%)” value [2] was 19% and the “Population Mitotic Cells (%)” value [2] was 86%. The “Population Normal (%)” value [2] was 95%, the “Population Pyknosed Nuclei (%)” value [2] was 51% and the “Population Tubulin-Different-Phenotype (%)” value [2] was 30%. The “Total Cell Count” value [2] was 246, the “Population Apoptotic (%)” value [3] was 54% and the “Population Fragmented Nuclei (%)” value [3] was 16%. For the same compound, the “Population Healthy Nuclei (%)” value [3] was 17%, the “Population Hoechst High Intensity Objects (%)” value [3] was 18% and the “Population Membrane Permeable-Phenotype (%)” value [3] was 0%. For the same compound, the “Population Mitochondria Different-Phenotype (%)” value [3] was 96%, the “Population Mitotic Cells (%)” value [3] was 45% and the “Population Normal (%)” value [3] was 81%. For the same compound, the “Population Pyknosed Nuclei (%)” value [3] was 65%, the “Population Tubulin-Different-Phenotype (%)” value [3] was 100% and the “Total Cell Count” value [3] was 232. For the same compound, the “Population Apoptotic (%)” value [4] was 27%, the “Population Fragmented Nuclei (%)” value [4] was 12% and the “Population Healthy Nuclei (%)” value [4] was 15%. The “Population Hoechst High Intensity Objects (%)” value [4] was 4%, the “Population Membrane Permeable-Phenotype (%)” value [4] was 12% and the “Population Mitochondria Different-Phenotype (%)” value [4] was 62%. For the same compound, the “Population Mitotic Cells (%)” value [4] was 72%, the “Population Normal (%)” value [4] was 95% and the “Population Pyknosed Nuclei (%)” value [4] was 72%. For the same compound, the “Population Tubulin-Different-Phenotype (%)” value [4] was 91%, the “Total Cell Count” value [4] was 163 and the “Population Apoptotic (%)” value [5] was 51%. The “Population Fragmented Nuclei (%)” value [5] was 10%, the “Population Healthy Nuclei (%)” value [5] was 52% and the “Population Hoechst High Intensity Objects (%)” value [5] was 12%. The “Population Membrane Permeable-Phenotype (%)” value [5] was 1%, the “Population Mitochondria Different-Phenotype (%)” value [5] was 75% and the “Population Mitotic Cells (%)” value [5] was 48%. For the same compound, the “Population Normal (%)” value [5] was 87%, the “Population Pyknosed Nuclei (%)” value [5] was 36% and the “Population Tubulin-Different-Phenotype (%)” value [5] was 51%. For the same compound, the “Total Cell Count” value [5] was 337, the “Population Apoptotic (%)” value [6] was 17% and the “Population Fragmented Nuclei (%)” value [6] was 3%. For the same compound, the “Population Healthy Nuclei (%)” value [6] was 63%, the “Population Hoechst High Intensity Objects (%)” value [6] was 3% and the “Population Membrane Permeable-Phenotype (%)” value [6] was 6%. For the same compound, the “Population Mitochondria Different-Phenotype (%)” value [6] was 21%, the “Population Mitotic Cells (%)” value [6] was 82% and the “Population Normal (%)” value [6] was 96%. The “Population Pyknosed Nuclei (%)” value [6] was 32%, the “Population Tubulin-Different-Phenotype (%)” value [6] was 46% and the “Total Cell Count” value [6] was 303. For the same compound, the “Population Apoptotic (%)” value [7] was 57%, the “Population Fragmented Nuclei (%)” value [7] was 18% and the “Population Healthy Nuclei (%)” value [7] was 24%. For the same compound, the “Population Hoechst High Intensity Objects (%)” value [7] was 12%, the “Population Membrane Permeable-Phenotype (%)” value [7] was 1% and the “Population Mitochondria Different-Phenotype (%)” value [7] was 98%. The “Population Mitotic Cells (%)” value [7] was 42%, the “Population Normal (%)” value [7] was 87% and the “Population Pyknosed Nuclei (%)” value [7] was 56%. For the same compound, the “Population Tubulin-Different-Phenotype (%)” value [7] was 98%, the “Total Cell Count” value [7] was 242 and the “Population Apoptotic (%)” value [8] was 32%. The “Population Fragmented Nuclei (%)” value [8] was 7%, the “Population Healthy Nuclei (%)” value [8] was 38% and the “Population Hoechst High Intensity Objects (%)” value [8] was 4%. For the same compound, the “Population Membrane Permeable-Phenotype (%)” value [8] was 7%, the “Population Mitochondria Different-Phenotype (%)” value [8] was 56% and the “Population Mitotic Cells (%)” value [8] was 67%. The “Population Normal (%)” value [8] was 95%, the “Population Pyknosed Nuclei (%)” value [8] was 53% and the “Population Tubulin-Different-Phenotype (%)” value [8] was 88%. The “Total Cell Count” value [8] was 186, the “Population Apoptotic (%)” value [9] was 48% and the “Population Fragmented Nuclei (%)” value [9] was 10%. For the same compound, the “Population Healthy Nuclei (%)” value [9] was 71%, the “Population Hoechst High Intensity Objects (%)” value [9] was 7% and the “Population Membrane Permeable-Phenotype (%)” value [9] was 3%. The “Population Mitochondria Different-Phenotype (%)” value [9] was 31%, the “Population Mitotic Cells (%)” value [9] was 51% and the “Population Normal (%)” value [9] was 92%. For the same compound, the “Population Pyknosed Nuclei (%)” value [9] was 17%, the “Population Tubulin-Different-Phenotype (%)” value [9] was 33% and the “Total Cell Count” value [9] was 482. For the same compound, the “Population Apoptotic (%)” value [10] was 10%, the “Population Fragmented Nuclei (%)” value [10] was 4% and the “Population Healthy Nuclei (%)” value [10] was 84%. For the same compound, the “Population Hoechst High Intensity Objects (%)” value [10] was 3%, the “Population Membrane Permeable-Phenotype (%)” value [10] was 4% and the “Population Mitochondria Different-Phenotype (%)” value [10] was 6%. For the same compound, the “Population Mitotic Cells (%)” value [10] was 90%, the “Population Normal (%)” value [10] was 96% and the “Population Pyknosed Nuclei (%)” value [10] was 10%. The “Population Tubulin-Different-Phenotype (%)” value [10] was 25%, the “Total Cell Count” value [10] was 495 and the “Population Apoptotic (%)” value [11] was 49%. The “Population Fragmented Nuclei (%)” value [11] was 22%, the “Population Healthy Nuclei (%)” value [11] was 48% and the “Population Hoechst High Intensity Objects (%)” value [11] was 8%. The “Population Membrane Permeable-Phenotype (%)” value [11] was 4%, the “Population Mitochondria Different-Phenotype (%)” value [11] was 84% and the “Population Mitotic Cells (%)” value [11] was 50%. The “Population Normal (%)” value [11] was 91%, the “Population Pyknosed Nuclei (%)” value [11] was 29% and the “Population Tubulin-Different-Phenotype (%)” value [11] was 95%. For the same compound, the “Total Cell Count” value [11] was 271, the “Population Apoptotic (%)” value [12] was 36% and the “Population Fragmented Nuclei (%)” value [12] was 10%. For the same compound, the “Population Healthy Nuclei (%)” value [12] was 60%, the “Population Hoechst High Intensity Objects (%)” value [12] was 5% and the “Population Membrane Permeable-Phenotype (%)” value [12] was 10%. For the same compound, the “Population Mitochondria Different-Phenotype (%)” value [12] was 38%, the “Population Mitotic Cells (%)” value [12] was 63% and the “Population Normal (%)” value [12] was 94%. The “Population Tubulin-Different-Phenotype (%)” value [12] was 81% and the “Total Cell Count” value [12] was 246.
